Measured values pooled from the literature.
Lines come from different studies, so protocols differ.
Target: Mitogen-activated protein kinase kinase kinase 7 (MAP3K7, Homo sapiens, UniProt O43318)

SMILES | read-out | action | method | concentration | measurement | value
COc1cc(Nc2cnc(C#N)c(O[C@H](C)CN(C)C)n2)ncc1-c1cnn(C)c1 | enzyme activity | inhibitor | radiometric | 10 µM | remaining activity | 53%
Cc1ccc(C(=O)Nc2ccc(CN3CCN(C)CC3)c(C(F)(F)F)c2)cc1C#Cc1cnc2cccnn12 | enzyme activity | inhibitor |  | 23.5 nM | remaining activity | 3.3%
CS(=O)(=O)CCNCc1ccc(-c2ccc3ncnc(Nc4ccc(OCc5cccc(F)c5)c(Cl)c4)c3c2)o1 | cell-free assay |  |  | 0.5 µM | remaining signal | 89%
C=CC(=O)Nc1cc(Nc2nccc(Nc3cc(Cl)c(F)cc3C(C)(C)O)n2)c(OC)cc1N1CC[C@@H](N(C)C)C1 | enzyme activity | inhibitor |  | 1 µM | inhibition | 21%
Cc1ccc(Nc2nccc(N(C)c3ccc4c(C)n(C)nc4c3)n2)cc1S(N)(=O)=O | enzyme activity | inhibitor |  | 0.3 µM | inhibition | -8%
CO[C@@H](C)c1c(Nc2ccc([C@H](N(C)C(=O)C3CCS(=O)(=O)CC3)C(F)(F)F)cc2)cnc2cc(Cl)nn12 | cell-free assay |  | competition with immobilised ligand | 1 µM | remaining binding | 89%
Cc1cc(NC(=O)c2cccc3cc(-c4cccc5[nH]nc(N)c45)ccc23)ccc1F | enzyme activity | inhibitor |  | 0.1 µM | activity vs control | 100%
COc1ccc2cc(OCC3(C(=O)O)CN(C(=O)c4ccc(F)cc4)C3)ccc2c1 | cell-free assay |  | competition with immobilised ligand | 1 µM | remaining binding | 96%
COc1cc(/C=C/C(=O)CC(=O)/C=C/c2ccc(O)c(OC)c2)ccc1O | enzyme activity | inhibitor |  | 1 µM | activity vs control | 102%
CCN(CC)CCNC(=O)c1c(C)[nH]c(/C=C2\C(=O)Nc3ccc(F)cc32)c1C | enzyme activity | inhibitor |  | 10 µM | inhibition | 92%
O=C1Nc2ccc(Cl)cc2C1=Cc1cc(Cl)c(O)c(Cl)c1 | cell-free assay |  |  | 0.5 µM | remaining signal | 86.8%
C[C@H](c1ccc(F)cc1)N(Cc1cccc(C(=O)O)c1)C(=O)c1cnc2ccccc2c1 | cell-free assay |  | competition with immobilised ligand | 1 µM | remaining binding | 100%
FC(F)c1nc2ccccc2n1-c1nc(N2CCOCC2)nc(N2CCOCC2)n1 | enzyme activity | inhibitor |  | 10 µM | remaining activity | 97%
COc1cc2ncnc(Nc3ccc(F)c(Cl)c3)c2cc1OCCCN1CCOCC1 | cell-free assay |  |  | 0.5 µM | remaining signal | 91.3%
c1ccc(CNc2nc(N3CCOc4ccccc43)nc3c2CCCC3)cc1 | target engagement in cells | inhibitor | chemoproteomics | 20 mM | inhibition | -10.3%
CN(C(=O)c1ccccc1)c1cc(N(C)c2ccc3c(c2)CCc2ccc(C(=O)NCCN4CCOCC4)cc2C3=O)ccc1F | cell-free assay |  | competition with immobilised ligand | 1 µM | remaining binding | 100%
Cc1sc(C(=O)NC2COC2)cc1-n1cc(NC(=O)Nc2c(F)cccc2Cl)cn1 | enzyme activity | inhibitor |  | 10 µM | remaining activity | 98.4%
COc1cc(Cl)c(C(=O)N[C@@H](CN[C@H]2CC[C@@H](N)CC2)Cc2ccc(C#N)cc2)cc1-c1ccc(CN[C@H](C)c2ccc(C)cc2)o1 | enzyme activity | inhibitor |  | 1 µM | remaining activity | 96%
Cc1cc(-n2nc(Cc3cc(F)cc(C(F)(F)F)c3)nc2C)ccc1C(N)=O | cell-free assay |  | competition with immobilised ligand | 1 µM | remaining binding | 100%
CC(C)(O)[C@H]1CC[C@H](Nc2ccc3ncc(-c4cccc(C(F)(F)F)c4)n3n2)CC1 | enzyme activity | inhibitor |  | 1 µM | remaining activity | 107%
Oc1cccc(-c2nc(N3CCOCC3)c3oc4ncccc4c3n2)c1 | enzyme activity | inhibitor |  | 10 µM | remaining activity | 79%
Cc1nccc(COC(=O)N2C[C@@H]3[C@@H](CNC(=O)c4ccc5[nH]nnc5c4)[C@@H]3C2)n1 | cell-free assay |  | competition with immobilised ligand | 1 µM | remaining binding | 75%
CCN(CC)c1ccc(C2=NNC(=O)CC2C)cc1[N+](=O)[O-] (stereo not drawn) | enzyme activity | inhibitor |  | 10 µM | remaining activity | 107%
CS(=O)(=O)N1CCCC(NC(=O)[C@H](CCC2CCCCC2)NC(=O)c2ccc(CNC(=O)c3cnc4ccccn34)cc2)C1 (stereo partly drawn) | cell-free assay |  | competition with immobilised ligand | 0.1 µM | remaining binding | 94%
CCCS(=O)(=O)Nc1ccc(F)c(C(=O)c2c[nH]c3ncc(-c4ccc(Cl)cc4)cc23)c1F | enzyme activity | inhibitor |  | 1 µM | inhibition | < 10%
Cc1nc(C2CCN(C(=O)c3ccc(OC(F)(F)F)cc3N)CC2)c2ncc(N3CCN(C)CC3)cc2n1 | cell-free assay |  | competition with immobilised ligand | 1 µM | remaining binding | 100%
FC(F)(F)Oc1cccc(-c2cnc3ccc(-c4ccncc4)nn23)c1 | enzyme activity | inhibitor | radiometric | 1 µM | activity vs control | 58%
